In data set [1] the target is Cholinesterase (Equus caballus, UniProt P81908). Briefly: Inhibition of equine serum BuChE using butyrylthiocholine iodide as substrate preincubated with enzyme for 6 mins followed by substrate addition and measured for 180 secs by Ellman's method. In short, it runs like this:
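Ellman assay. Enzyme at 0.12 U/mL in 50 mM Tris-HCl pH 8.0 with 0.1% w/v BSA, plus 1.5 mM DTNB, preincubated with compound (0.001-100 μM, diluted from DMSO stock into Tris buffer with MgCl₂/NaCl) at 37 °C for 6 min. Then 15 mM butyrylthiocholine iodide was added, and absorbance at 405 nm was read at 0, 60, 120 and 180 s. IC50 from nonlinear regression of log concentration-response curves; at least three experiments in triplicate.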
(In general: DTNB colorimetry detects thiols as they appear.)

For data set [2], the species on record is Homo sapiens. Briefly: Selectivity for recombinant human MAO-B over recombinant human MAO-A.
The target in data set [3] is T1, Amine oxidase [flavin-containing] A (Homo sapiens, UniProt P21397).
T1 sequence (P21397 whole entry): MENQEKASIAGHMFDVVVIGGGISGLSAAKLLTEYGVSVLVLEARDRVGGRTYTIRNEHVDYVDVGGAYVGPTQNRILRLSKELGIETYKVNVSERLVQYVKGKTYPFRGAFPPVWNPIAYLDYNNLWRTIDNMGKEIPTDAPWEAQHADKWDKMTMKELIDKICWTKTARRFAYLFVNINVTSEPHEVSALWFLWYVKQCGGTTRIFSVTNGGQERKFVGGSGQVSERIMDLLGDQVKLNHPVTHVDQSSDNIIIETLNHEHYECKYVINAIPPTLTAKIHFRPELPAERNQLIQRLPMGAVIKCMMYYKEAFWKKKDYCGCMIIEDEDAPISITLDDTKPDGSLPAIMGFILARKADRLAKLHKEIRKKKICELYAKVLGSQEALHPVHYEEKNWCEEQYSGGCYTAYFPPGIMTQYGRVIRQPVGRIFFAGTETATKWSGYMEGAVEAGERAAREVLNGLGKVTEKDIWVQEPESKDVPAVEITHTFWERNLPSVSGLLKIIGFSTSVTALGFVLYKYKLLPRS
Kind of data set: Inhibition of recombinant human MAO- A using p-tyramine as substrate at 100 uM preincubated with enzyme for 15 mins followed incubation with substrate for 20 mins by Amplex red reagent based fluorescence based analysis relative to control. Conditions: time 35 min. In short, it runs like this:
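Human MAO-A (1.1 µg protein, activity set to oxidize 165 pmol p-tyramine/min) was preincubated with compound in 0.05 M potassium phosphate pH 7.4 at 37 °C for 15 min in the dark. The reaction was started with 2 mM p-tyramine, 2 U/mL HRP and 200 µM Amplex Red for 20 min at 37 °C. Fluorescence was read at ex 545/em 590 nm, and inhibition was calculated against the uninhibited control after background subtraction.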

Data set [4] has as its target T2, Amine oxidase [flavin-containing] B (Homo sapiens, UniProt P27338).
T2 sequence (P27338 whole entry): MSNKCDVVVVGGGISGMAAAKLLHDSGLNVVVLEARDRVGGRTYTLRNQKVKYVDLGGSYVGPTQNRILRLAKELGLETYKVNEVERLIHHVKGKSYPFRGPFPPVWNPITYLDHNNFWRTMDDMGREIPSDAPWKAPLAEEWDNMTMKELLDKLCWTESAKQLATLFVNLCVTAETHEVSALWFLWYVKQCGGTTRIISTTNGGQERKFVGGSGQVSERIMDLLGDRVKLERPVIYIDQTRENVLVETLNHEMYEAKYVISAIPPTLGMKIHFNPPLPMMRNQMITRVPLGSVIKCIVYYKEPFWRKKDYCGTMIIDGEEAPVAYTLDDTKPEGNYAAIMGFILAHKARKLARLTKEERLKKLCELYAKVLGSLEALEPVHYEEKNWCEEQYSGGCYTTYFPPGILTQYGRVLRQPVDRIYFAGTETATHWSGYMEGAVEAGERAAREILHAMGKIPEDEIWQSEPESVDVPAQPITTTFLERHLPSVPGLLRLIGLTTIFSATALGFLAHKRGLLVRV

The nature of data set [5]: Selectivity index, ratio of IC50 for equine serum BuChE to IC50 for electric eel AChE by Ellman's method.
Data set [6] has as its target Acetylcholinesterase (Electrophorus electricus, UniProt O42275). Briefly: Inhibition of electric eel AChE using acetylthiocholine iodide as substrate preincubated with enzyme for 6 mins followed by substrate addition and measured for 180 secs by Ellman's method.
Data set [7] addresses Cholinesterase (Equus caballus) (UniProt P81908). Briefly: Competitive inhibition of equine serum BuChE […] using varying concentrations of butyrylthiocholine iodide as substrate at 2.6 to 10.5 uM by Lineweaver-burk plot analysis. The conditions noted are these: dose microM 2.6-10.5.
The target of data set [8] is T1, Amine oxidase [flavin-containing] A. Kind of data set: Inhibition of recombinant human MAO- A using p-tyramine as substrate preincubated with enzyme for 15 mins followed incubation with substrate for 20 mins by Amplex red reagent based fluorescence based analysis.
In data set [9] the target is Acetylcholinesterase (Electrophorus electricus) (UniProt O42275). Briefly: Mixed-type inhibition of electric eel AChE using varying concentration of acetylthiocholine iodide as substrate at 0.185 to 0.74 uM by Lineweaver-burk plot analysis. Conditions: dose microM 0.185-0.74.
Data set [10] has as its target T2, Amine oxidase [flavin-containing] B. Kind of data set: Competitive inhibition of recombinant human MAO-B using varying concentration of p-tyramine as substrate at 0.13 to 0.54 uM by Lineweaver-burk plot analysis. The conditions noted are these: dose 0.13-0.54 µM. In short, it runs like this:
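Preincubation-free kinetic run with human MAO-B: initial oxidation rates of p-tyramine measured at six substrate concentrations without inhibitor and with three inhibitor concentrations (0.54, 0.27, 0.13 μM). Activity was read by the Amplex Red/horseradish peroxidase fluorescence method. Plots were fitted by weighted least-squares analysis, assuming the variance of v is a constant percentage of v.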

Data set [11] can be described thus: in vitro. The conditions noted are these: PAMPA. In general terms: PAMPA measures passive passage across an artificial lipid membrane.
Data set [12] concerns PC-12. Kind of data set: Cytotoxicity against rat PC12 cells assessed as cell viability at 1 to 50 uM measured after 24 hrs by MTT assay. The data set is classed as cell-based. The conditions noted are these: pc-12, 24 h, dose 1-50 µM. In short, it runs like this:
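PC12 cells were grown at 37 °C, 5% CO₂ in DMEM with 10% bovine calf serum and penicillin/streptomycin, then seeded at 10,000 cells/well. At the required confluence they were switched to serum-free medium with compound for 24 h. Viability was read by MTT (4 h at 37 °C), with formazan dissolved in DMSO.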
Background: Formazan colour is commonly taken as a measure of viable cells.

Active and inactive are the calls of the source. No cut-off for these calls is given here. Some results are limits rather than exact numbers.

Acetylcholinesterase, sequence (O42275 whole entry): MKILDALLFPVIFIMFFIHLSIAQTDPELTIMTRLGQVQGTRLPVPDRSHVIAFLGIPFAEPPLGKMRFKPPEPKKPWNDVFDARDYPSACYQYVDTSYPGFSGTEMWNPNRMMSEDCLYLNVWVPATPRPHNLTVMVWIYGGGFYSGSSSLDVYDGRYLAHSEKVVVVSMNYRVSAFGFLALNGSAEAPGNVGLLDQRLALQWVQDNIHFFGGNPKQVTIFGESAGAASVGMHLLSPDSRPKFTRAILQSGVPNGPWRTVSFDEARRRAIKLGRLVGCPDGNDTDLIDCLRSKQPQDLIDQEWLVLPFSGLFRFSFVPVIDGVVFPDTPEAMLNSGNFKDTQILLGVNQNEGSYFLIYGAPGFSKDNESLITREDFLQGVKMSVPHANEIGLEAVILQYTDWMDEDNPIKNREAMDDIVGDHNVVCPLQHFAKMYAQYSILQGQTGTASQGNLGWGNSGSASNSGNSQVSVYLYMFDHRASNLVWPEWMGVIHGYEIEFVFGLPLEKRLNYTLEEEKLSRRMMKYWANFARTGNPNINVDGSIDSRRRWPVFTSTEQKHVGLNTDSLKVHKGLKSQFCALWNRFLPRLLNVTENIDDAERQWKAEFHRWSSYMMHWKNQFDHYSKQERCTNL
Cholinesterase, sequence (P81908 whole entry): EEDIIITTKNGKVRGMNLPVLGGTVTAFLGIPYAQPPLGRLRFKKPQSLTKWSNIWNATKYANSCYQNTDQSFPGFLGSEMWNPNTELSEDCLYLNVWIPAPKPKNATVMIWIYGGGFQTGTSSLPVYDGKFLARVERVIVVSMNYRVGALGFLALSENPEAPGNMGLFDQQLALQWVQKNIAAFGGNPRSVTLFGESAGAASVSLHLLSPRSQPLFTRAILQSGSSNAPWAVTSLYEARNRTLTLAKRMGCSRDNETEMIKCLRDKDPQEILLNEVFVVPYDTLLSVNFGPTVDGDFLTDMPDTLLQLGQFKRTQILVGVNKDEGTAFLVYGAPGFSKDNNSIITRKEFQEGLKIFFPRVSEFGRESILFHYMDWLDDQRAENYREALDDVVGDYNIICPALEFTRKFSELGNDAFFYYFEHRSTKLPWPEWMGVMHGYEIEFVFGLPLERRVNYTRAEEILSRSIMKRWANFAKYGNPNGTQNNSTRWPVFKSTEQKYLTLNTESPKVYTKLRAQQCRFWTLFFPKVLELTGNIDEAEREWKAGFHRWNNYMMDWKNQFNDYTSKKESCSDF
Cholinesterase (Equus caballus), sequence (P81908 whole entry): as above
Acetylcholinesterase (Electrophorus electricus), sequence (O42275 24-633 limits assumed): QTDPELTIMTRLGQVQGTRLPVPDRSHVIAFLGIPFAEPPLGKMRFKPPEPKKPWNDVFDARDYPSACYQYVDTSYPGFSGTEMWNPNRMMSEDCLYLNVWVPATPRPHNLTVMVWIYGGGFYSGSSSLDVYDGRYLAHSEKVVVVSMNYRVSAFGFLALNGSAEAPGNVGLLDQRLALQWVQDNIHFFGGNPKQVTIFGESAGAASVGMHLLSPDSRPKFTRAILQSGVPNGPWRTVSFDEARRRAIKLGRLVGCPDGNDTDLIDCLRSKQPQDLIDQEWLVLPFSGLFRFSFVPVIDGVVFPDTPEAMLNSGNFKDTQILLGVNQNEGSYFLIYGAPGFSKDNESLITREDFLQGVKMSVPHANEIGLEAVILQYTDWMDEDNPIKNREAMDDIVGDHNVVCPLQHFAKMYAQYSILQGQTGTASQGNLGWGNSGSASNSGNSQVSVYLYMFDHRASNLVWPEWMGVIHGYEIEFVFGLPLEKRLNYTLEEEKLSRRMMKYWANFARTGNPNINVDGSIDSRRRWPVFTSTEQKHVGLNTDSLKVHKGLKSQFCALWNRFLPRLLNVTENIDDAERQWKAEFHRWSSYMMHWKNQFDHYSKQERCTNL

On to `Cc1ccc2occ(C(=O)NCCC3CCN(Cc4ccccc4)CC3)c(=O)c2c1`, for which the figures for the IC50 in data set [1], in [4] and in [6] were 0.91 µM, 52.5 µM and 0.11 µM, respectively. Further, the Selectivity ratio in data set [2] was greater than 1.9. Also, the inhibition (commonly the change of the read-out against control, counted positive when it falls) at 100 µM in data set [3] was 30.6%. The Ratio IC50 in data set [5] worked out at 8.3.

Take `O=C(NCCC1CCN(Cc2ccccc2)CC1)c1coc2ccc(OCc3ccccc3)cc2c1=O`: the IC50 – broadly, the concentration at which inhibition is half-maximal – was determined as 5.24 µM in data set [1], 67.2 µM in data set [8], 0.272 µM in data set [4] and 0.37 µM in data set [6]. Moreover, the Selectivity ratio in data set [2] came to 247. Moreover, the inhibition result in [7] and in data set [9] was “Active” in each case. For the same compound, in data set [10], the “inhibition (INH)” value was “Active”. Moreover, the Papp – broadly, a coefficient for how fast a substance crosses the barrier – at 16 h in data set [11] stood at 5.4 ×10⁻⁶ cm/s. For the same compound, in data set [5], the Ratio IC50 was 14.2. The Activity entry in data set [12] is “Non-Toxic”.

Consider `Cc1ccc2occ(C(=O)NC3CCN(Cc4ccccc4)CC3)c(=O)c2c1`, for which the IC50 in data set [1] was found to be 15.3 µM; in data set [4], 19.5 µM; in data set [6] it was 1.74 µM. Moreover, in data set [2], the Selectivity ratio was greater than 5.1. The inhibition at 100 µM in data set [3] came out at 48.1%. Moreover, the Ratio IC50 in [5] was 8.8.

For the compound `O=C(NC1CCN(Cc2ccccc2)CC1)c1coc2cc(Br)ccc2c1=O`, the IC50 in [1] stood at 18.2 µM; in [4], 19.7 µM; in [6] it was 9.23 µM. Further, in data set [2], the Selectivity ratio was greater than 5.1. Further, the inhibition at 100 µM in data set [3] worked out at 31.6%. Besides, in data set [5], the Ratio IC50 was determined as 1.2.

For `O=C(NCCC1CCN(Cc2ccccc2)CC1)c1coc2ccc(Br)cc2c1=O`, the values for the IC50 in data set [1], in data set [4] and in data set [6] were 1.17 µM, 26.1 µM and 0.104 µM, respectively. Further, in data set [2], the Selectivity ratio was greater than 3.8. Also, the inhibition at 100 µM in data set [3] was 48.2%. Moreover, in data set [5], the Ratio IC50 was determined as 11.3.

On to `O=C(NC1CCN(Cc2ccccc2)CC1)c1coc2ccc(OCc3ccccc3)cc2c1=O`, for which the IC50 in data set [1] was 12.4 µM; in data set [8], 11.6 µM; in data set [4], 0.035 µM; in [6], 1.85 µM. In [2], the Selectivity ratio came to 211. This compound registered a Papp at 16 h in [11] of 4.6 ×10⁻⁶ cm/s. Moreover, the Ratio IC50 in data set [5] worked out at 6.7. The Activity entry in data set [12] is given as “Non-Toxic”.

Regarding `COc1ccc2c(=O)c(C(=O)NCCC3CCN(Cc4ccccc4)CC3)coc2c1`, the concentration for half-maximal inhibition (IC50) in [1] came to 0.52 µM; in data set [4], 30.9 µM; in [6] it was 0.145 µM. For the same compound, the Selectivity ratio in data set [2] was greater than 3.2. In addition, the inhibition at 100 µM in data set [3] came to 32.4%. Further, in [5], the Ratio IC50 was determined as 3.7.

Take `O=C(NC1CCN(Cc2ccccc2)CC1)c1coc2ccccc2c1=O`: the values for the concentration for half-maximal inhibition (IC50) in data set [1], in [4] and in data set [6] were 18.7 µM, 17.7 µM and 2.96 µM, respectively. Further, the Selectivity ratio in [2] is less than 5.6. The inhibition at 100 µM in [3] came out at 63.8%. This compound also had a Papp at 16 h in data set [11] of 15.6 ×10⁻⁶ cm/s. In data set [5], the Ratio IC50 turned out to be 6.3.

As to `O=C(NCCC1CCN(Cc2ccccc2)CC1)c1coc2cc(Br)ccc2c1=O`, the IC50 in data set [1] was determined as 1.24 µM; in [4], 29.5 µM; in data set [6], 0.154 µM. The Selectivity ratio in data set [2] is greater than 3.4. The inhibition at 100 µM in data set [3] was determined as 30.3%. In data set [5], the Ratio IC50 was determined as 11.9.

`O=C(NC1CCN(Cc2ccccc2)CC1)c1cc(=O)c2ccccc2o1`: the IC50 in data set [1] came out at 27.9 µM; in [4], 33.3 µM; in data set [6] it was 5.69 µM. In addition, the Selectivity ratio in data set [2] is greater than 3.1. The inhibition at 100 µM in data set [3] stood at 29.7%. Besides, the Ratio IC50 in data set [5] was found to be 7.6.

Consider `O=C(NC1CCN(Cc2ccccc2)CC1)c1coc2ccc(Br)cc2c1=O`, for which the figures for the IC50 in [1], in [4] and in [6] were 9.45 µM, 22.8 µM and 1.57 µM, respectively. In data set [2], the Selectivity ratio was greater than 4.4. Moreover, in data set [3], the inhibition at 100 µM amounted to 35.5%. For the same compound, in data set [5], the Ratio IC50 is 6.1.

`COc1ccc2occ(C(=O)NCCC3CCN(Cc4ccccc4)CC3)c(=O)c2c1`: the IC50 amounted to 0.45 µM in data set [1], 11.2 µM in [4] and 0.033 µM in [6]. For the same compound, in [2], the Selectivity ratio was less than 8.9. Besides, the inhibition at 100 µM in data set [3] is 72.4%. For the same compound, the Papp at 16 h in data set [11] was 16.7 ×10⁻⁶ cm/s. The Ratio IC50 in data set [5] stood at 13.7. Moreover, the Activity entry in data set [12] is recorded as “Non-Toxic”.

With `O=C(NCCC1CCN(Cc2ccccc2)CC1)c1coc2ccccc2c1=O`, the IC50 in data set [1] came to 0.6 µM; in data set [4], 35.3 µM; in data set [6], 0.069 µM. Also, in [2], the Selectivity ratio was less than 2.8. Also, the inhibition at 100 µM in data set [3] came out at 68.6%. Besides, the Ratio IC50 in data set [5] is 8.7.

Consider `COc1ccc2c(=O)c(C(=O)NC3CCN(Cc4ccccc4)CC3)coc2c1`, for which the half-inhibitory concentration (IC50) in [1] is 9.78 µM; in data set [4] it was 28.6 µM; in data set [6] it was 1.58 µM. Also, the Selectivity ratio in data set [2] is greater than 3.5. The inhibition at 100 µM in [3] was 37.4%. In addition, the Ratio IC50 in [5] came to 6.2.

With `COc1ccc2occ(C(=O)NC3CCN(Cc4ccccc4)CC3)c(=O)c2c1`, the IC50 is 24.4 µM in [1], 46.3 µM in data set [4] and 10.1 µM in [6]. The Selectivity ratio in [2] was greater than 2.1. For the same compound, in data set [3], the inhibition at 100 µM was determined as 7.5%. Further, in data set [5], the Ratio IC50 was found to be 2.4.

On to `O=C(NCCC1CCN(Cc2ccccc2)CC1)c1cc(=O)c2ccccc2o1`, for which the IC50 in data set [1] was determined as 1.54 µM; in data set [4] it was 20 µM; in [6], 0.31 µM. Besides, the Selectivity ratio in data set [2] is greater than 4.9. Besides, the inhibition at 100 µM in data set [3] turned out to be 29.5%. The Ratio IC50 in data set [5] is 4.9.

(Values after ChEMBL document CHEMBL4699390, “Chromone and donepezil hybrids as new multipotent cholinesterase and monoamine oxidase inhibitors for the potential treatment of Alzheimer''s disease” (RSC Med Chem, 2020).)
